Several values for one entry are separate records, joined by “and”; a condition that tells them apart may be missing. Equal values may be shown once.
What was measured:
PI-3K = assay: PI-3K-dependent AKT phosphorylation; assay type: cell-based, human; settings: SW620 cells
SW620 cells [1] = assay: cell growth inhibition, SRB assay, 5-day continuous exposure; assay type: cell-based, human
LoVo cells [2] = assay: cell growth inhibition, SRB assay, 5-day continuous exposure; assay type: cell-based, human
Outline: (§1)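 Human cancer cells in RPMI 1640 with 10% FBS, penicillin/streptomycin, at 37 °C and 5% CO2. Test compound (10 mM DMSO stock) given by continuous exposure for 5 days. Growth measured by SRB assay. […] Means ± SD of 3 independent experiments.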

MCF7 cells [3] = assay: as above; assay type: cell-based, human
Outline: as §1

MDA-MB-231 cells = assay: as above; assay type: cell-based; settings: Homo sapiens, MDA-MB-231, 120 h
Outline: as §1

SW620 cells [4] = assay: clonogenic survival assay; assay type: cell-based, human
LoVo cells [5] = assay: clonogenic survival assay; assay type: cell-based, human
Outline: (§2)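 Cells in RPMI 1640/10% FBS were exposed in 6-well plates for 16 h to etoposide or doxorubicin with or without test compound (1 μM), or to test compound alone. Cells then harvested and reseeded in drug-free medium. Colonies stained with crystal violet after 10-14 days and counted automatically. Fold enhancement = survival with cytotoxic alone / survival with cytotoxic + 1 μM test compound. Means ± SD, n = 3.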

MCF7 cells [6] = assay: clonogenic survival assay; assay type: cell-based, human; settings: MCF7, 1 μM, 16 hr exposure, single agent
Outline: as §2

V3-YAC cells = assay: clonogenic survival assay, DNA-PKcs-proficient cells; assay type: cell-based, Chinese hamster
Outline: (§3)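 Chinese hamster ovary V3 cells (DNA-PKcs-deficient) and V3-YAC cells (human DNA-PKcs on YAC; kept under G-418 500 μg/ml) in RPMI 1640/10% FBS. Etoposide alone or with 1 μM test compound, or test compound alone, for 16 h. Reseeded drug-free. Crystal violet colony counts after 10-14 days. Fold enhancement as survival ratio. Means ± SD of 3 independent experiments.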

V3 cells = assay: clonogenic survival assay, DNA-PKcs-deficient cells; assay type: cell-based, Chinese hamster
Outline: as §3

M059-Fus-1 cells = assay: clonogenic survival assay, DNA-PKcs-proficient cells; assay type: cell-based, human
Outline: (§4)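 Human glioblastoma M059J cells (DNA-PKcs-deficient) and M059-Fus-1 cells (chromosome 8 transfected; G-418 200 μg/ml) in DMEM/10% FBS. Etoposide or doxorubicin alone or with 1 μM test compound, or test compound alone, for 16 h. Reseeded drug-free. Crystal violet colony counts after 10-14 days. Fold enhancement as survival ratio. Means ± SD, n = 3.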

M059J cells = assay: clonogenic survival assay, DNA-PKcs-deficient cells; assay type: cell-based, human; settings: M059J
Outline: as §4

[7] = plasma pharmacokinetics following different routes of administration; assay type: in vivo, Balb C mice; settings: for CL: mice
Outline: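 Female Balb C mice given test compound at 10 mg/kg i.v., i.p. or p.o. Vehicle: equimolar phosphoric acid in sterile saline, final pH 5. Plasma sampled at 5-360 min, 3 mice per time point. Plasma levels by LC-MS/MS. PK parameters calculated from mean values.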

DNA-PK = DNA-PK (Homo sapiens, UniProt P78527); assay: DNA-PK ex vivo pharmacodynamic assay, p53 peptide; parameters: species or system mice; settings: SW-620, mouse, iv, read-out: inhibition of DNA-PK activity ex vivo in tumour
Outline: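 SW620 s.c. xenografts in female athymic CD1-nu/nu mice. Test compound 2.5 or 25 mg/kg i.v. (vehicle equimolar phosphoric acid, pH 5) or vehicle alone. Killed after 1 or 4 h. Tumours excised and homogenised. DNA-PK activity by ELISA of DNA-PK-dependent p53 peptide (Ser15) phosphorylation in homogenates. 3 mice per time point, mean ± SD.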

MCF7 xenografts = assay: anti-tumour efficacy study, MCF7 xenografts; assay type: in vivo; settings: MCF7 tumour-bearing mice
SW620 xenografts = assay: anti-tumour efficacy study, SW620 xenografts; assay type: in vivo, mice
Outline: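 Female athymic CD1-nu/nu mice with s.c. SW620, n = 5/group, treated once tumours were palpable (~5 × 5 mm, day 8-10). Controls: saline i.p. daily. Test compound 10 mg/kg i.p. for 5 days. Etoposide phosphate 11.35 mg/kg i.p. (10 mg/kg etoposide) daily × 5. Combination: test compound i.p. once or twice daily × 5, first dose just before etoposide. Caliper volume a²×b/2; median RTV (day 0 = 1); time to RTV4.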

solubility = assay type: physicochemical; settings: compared with NU7441
PI-3K δ = PI-3K δ (Homo sapiens, UniProt O00329); assay: cell-free assay, PI-3K isoforms; assay type: biochemical; settings: Supplementary Figure 1
[8] = female, Balb C, mouse, ip, 10 mg/kg
[9] = female, Balb C, mouse, iv, 10 mg/kg
[10] = female, Balb C, mouse, po, 10 mg/kg

Chain of PI-3K δ (O00329 whole entry, species assumed, canonical isoform): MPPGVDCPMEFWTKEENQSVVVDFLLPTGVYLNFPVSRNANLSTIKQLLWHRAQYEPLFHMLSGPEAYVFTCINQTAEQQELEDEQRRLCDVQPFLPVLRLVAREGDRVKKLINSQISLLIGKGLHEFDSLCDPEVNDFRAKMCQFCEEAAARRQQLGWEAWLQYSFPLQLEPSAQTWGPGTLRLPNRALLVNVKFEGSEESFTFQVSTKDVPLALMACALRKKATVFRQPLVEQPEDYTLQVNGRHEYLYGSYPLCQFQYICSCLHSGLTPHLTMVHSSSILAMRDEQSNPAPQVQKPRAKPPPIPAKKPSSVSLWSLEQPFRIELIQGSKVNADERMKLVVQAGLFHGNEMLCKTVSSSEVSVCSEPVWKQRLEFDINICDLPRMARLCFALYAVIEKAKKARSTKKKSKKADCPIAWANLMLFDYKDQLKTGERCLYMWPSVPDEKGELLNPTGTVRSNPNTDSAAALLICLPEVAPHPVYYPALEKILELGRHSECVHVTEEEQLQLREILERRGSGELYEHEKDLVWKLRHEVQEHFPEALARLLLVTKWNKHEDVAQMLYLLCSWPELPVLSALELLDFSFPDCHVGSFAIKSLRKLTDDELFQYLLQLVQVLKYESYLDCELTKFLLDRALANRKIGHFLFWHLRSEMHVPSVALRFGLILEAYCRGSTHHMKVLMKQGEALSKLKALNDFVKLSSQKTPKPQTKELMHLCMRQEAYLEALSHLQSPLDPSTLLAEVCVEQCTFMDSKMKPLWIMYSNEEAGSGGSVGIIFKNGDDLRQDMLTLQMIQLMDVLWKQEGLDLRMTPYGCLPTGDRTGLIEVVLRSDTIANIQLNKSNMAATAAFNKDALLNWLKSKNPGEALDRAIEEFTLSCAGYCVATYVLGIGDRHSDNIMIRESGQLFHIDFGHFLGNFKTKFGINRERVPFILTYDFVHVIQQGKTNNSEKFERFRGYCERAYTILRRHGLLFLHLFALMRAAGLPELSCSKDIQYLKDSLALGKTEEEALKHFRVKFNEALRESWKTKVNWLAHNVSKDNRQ
Chain of PI-3K δ (P27986 whole entry partner, species assumed, canonical isoform): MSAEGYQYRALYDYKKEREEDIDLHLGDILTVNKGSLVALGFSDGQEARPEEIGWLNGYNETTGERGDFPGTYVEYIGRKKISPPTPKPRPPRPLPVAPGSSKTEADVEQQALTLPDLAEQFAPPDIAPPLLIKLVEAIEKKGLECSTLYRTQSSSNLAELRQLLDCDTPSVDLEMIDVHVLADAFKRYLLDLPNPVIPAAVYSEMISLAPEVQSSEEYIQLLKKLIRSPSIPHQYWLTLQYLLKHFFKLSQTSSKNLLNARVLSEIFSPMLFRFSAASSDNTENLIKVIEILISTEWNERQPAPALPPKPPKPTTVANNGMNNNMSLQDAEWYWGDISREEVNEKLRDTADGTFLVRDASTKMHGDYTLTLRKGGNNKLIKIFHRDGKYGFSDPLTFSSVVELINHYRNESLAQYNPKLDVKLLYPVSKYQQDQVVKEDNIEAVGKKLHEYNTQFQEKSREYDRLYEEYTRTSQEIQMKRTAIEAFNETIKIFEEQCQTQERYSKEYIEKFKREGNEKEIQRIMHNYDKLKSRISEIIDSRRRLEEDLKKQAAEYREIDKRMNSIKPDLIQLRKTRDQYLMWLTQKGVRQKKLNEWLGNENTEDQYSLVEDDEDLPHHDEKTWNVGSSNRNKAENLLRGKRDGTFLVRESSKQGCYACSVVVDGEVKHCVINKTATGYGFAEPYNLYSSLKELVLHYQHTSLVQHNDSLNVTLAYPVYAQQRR

With `CCN1CCN(CC(=O)Nc2ccc(-c3cccc4c(=O)cc(N5CCOCC5)oc34)c3sc4ccccc4c23)CC1` [KU-0060648, 2-(4-ethylpiperazin-1-yl)-N-(4-(2-morpholino-4-oxo-4H-chromen-8-yl)dibenzo[b,d]thiophen-1-yl)acetamide] the “inhibition of AKT phosphorylation” value (PI-3K; at 10 μM) was 42%, the IC50 (PI-3K; read-out: IC50 PI-3K-mediated AKT phosphorylation, IGF-1 stimulated) was greater than 10000 nM and the GI50 (SW620 cells [1]; Homo sapiens, SW-620, 120 h) was 950 nM. For the same molecule, the “inhibition of cell growth” value (SW620 cells [1]; SW620, 1 μM, 5 days, 1 µM) was > 50% and 50%, the “total cell growth over 5 days, of DMSO treated controls” value (LoVo cells [2]; 1 μM) was 10% and the GI50 (LoVo cells [2]; Homo sapiens, 120 h) was 210 nM. The inhibition at 1 µM (LoVo cells [2]; Homo sapiens, 120 h, read-out: inhibition of cell growth) was greater than 50%, the GI50 (MCF7 cells [3]; Homo sapiens, MCF7, 120 h) was 270 nM and the “total cell growth over 5 days, of DMSO treated controls” value (MCF7 cells [3]; MCF7, 1 μM) was 4%. For the same molecule, the “inhibition of cell growth” value (MCF7 cells [3]; MCF7, 1 μM, 5 days, 1 µM) was > 95% and > 50%, the GI50 (MDA-MB-231 cells) was 1000 nM and the inhibition at 1 µM (MDA-MB-231 cells; read-out: inhibition of cell growth) was greater than 50%. The “Fold enhancement of doxorubicin cytotoxicity (survival cytotoxic alone/survival cytotoxic + 1 μM KU-0060648)” value (SW620 cells [4]; SW620, 100 nM doxorubicin, 16 hr) was 12 fold and 12±8 fold, the “overall cell survival (clonogenic)” value (SW620 cells [4]; SW620, 1 μM, 16 hr exposure, single agent) was no less than 80% and the “Fold enhancement of doxorubicin cytotoxicity (survival cytotoxic alone/survival cytotoxic + 1 μM KU-0060648)” value (LoVo cells [5]; 100 nM doxorubicin, 16 hr) was 73±29 fold. The “overall cell survival (clonogenic)” value (LoVo cells [5]; 1 μM, 16 hr exposure, single agent) was no less than 80%, the “overall cell survival (clonogenic)” value (MCF7 cells [6]) was no less than 80% and the “fold enhancement of etoposide cytotoxicity” value (V3-YAC cells; 1 μM KU-0060648, 16 hours) was greater than 13 fold. The “reduction in cell viability, compound alone” value (“reduction in cell viability” below) (V3-YAC cells; 1 μM, 16 hours) was less than 15%, the “fold enhancement of etoposide cytotoxicity” value (V3 cells; V3, 1 μM KU-0060648, 16 hours) was 2.5 fold and the “reduction in cell viability” value (V3 cells; V3, 1 μM, 16 hours) was less than 15%. The “fold enhancement of etoposide cytotoxicity” value (M059-Fus-1 cells; M059-Fus-1, 1 μM KU-0060648, 16 hours) was 4 fold, the “fold enhancement of doxorubicin cytotoxicity” value (M059-Fus-1 cells; M059-Fus-1, 1 μM KU-0060648, depending on the doxorubicin concentration) was “up to 32 fold” and the “reduction in cell viability” value (M059-Fus-1 cells; M059-Fus-1, 1 μM, 16 hours) was less than 5%. The “fold enhancement of doxorubicin cytotoxicity” value (M059J cells; 1 μM KU-0060648) was 1.4 fold, the “reduction in cell viability” value (M059J cells; 1 μM, 16 hours) was less than 5% and the CL ([7]; 10 mg/kg i.p) was 54 mL/min/kg. The CL ([7]; 10 mg/kg p.o) was 35 mL/min/kg, the AUC(0-inf) [7, 8] was 3150 ng·h/mL and the Cmax [7, 8] was 900 ng/mL. For the same molecule, the Tmax [7, 8] was 0.5 h, the bioavailability [7, 8] was 78% and the half-life [7, 8] was 1.77 h. For the same molecule, the AUC(0-inf) [7, 9] was 4030 ng·h/mL, the Cmax [7, 9] was 1900 ng/mL and the Tmax [7, 9] was 0.0833 h. For the same molecule, the clearance [7, 9] was 41 mL/min/kg, the half-life [7, 9] was 1.7 h and the AUC(0-inf) [7, 10] was 4780 ng·h/mL. The Cmax [7, 10] was 900 ng/mL, the Tmax [7, 10] was 2 h and the bioavailability [7, 10] was 119%. The half-life [7, 10] was 2.37 h, the inhibition at 25 mg/kg (DNA-PK) was roughly 100% and the “maximum body weight loss” value (MCF7 xenografts) was 3%. For the same molecule, the “maximum body weight loss” value (SW620 xenografts; SW620 tumour-bearing mice) was “no body weight loss”, the “fold increase of etoposide-induced tumour growth delay” value (SW620 xenografts; in both SW620 and MCF7 xenografts) was “up to 4.5 fold” and the fold greater solubility (solubility) was greater than 500 fold. For the same molecule, the “potency rank among the four PI-3K isoforms” value (PI-3K δ) was “greatest potency”.

— article PMC3428850 (Molecular cancer therapeutics, 2012)
